Measurements: ChEMBL document CHEMBL4373671, “Evaluation of anti-inflammatory activity and molecular docking study of new aza-bicyclic isoxazoline acylhydrazone derivatives” (2019)
Activity calls are given as the source filed them. The rule behind the calls is not given here.

What was measured:
Mus musculus [1] = assay: Antiinflammatory activity in Swiss mouse assessed as reduction in dextran-induced paw edema at 10 mg/kg, po treated 1 hr prior to dextran challenge and measured every 60 mins for 4 hrs by plethysmometer analysis; type: functional, organism-based
Summary of the method: (§1)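 Swiss mice were given an oral dose in saline + 5% DMSO 1 h before intraplantar 0.2% dextran (50 μL) into the right hind paw. Paw volume was measured by plethysmometer every 60 min up to 4 h, as the difference from the contralateral saline paw.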

Mus musculus [2] = assay: Antiinflammatory activity in Swiss mouse assessed as reduction in bradykinin-induced paw edema volume at 15 mg/kg, po treated 1 hr prior to bradykinin challenge measured after 15 to 30 mins by plethysmometer analysis; type: functional, organism-based
Summary of the method: (§2)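 Mice were given captopril 5 mg kg–1 1 h before the bradykinin challenge to block kininases. Oral dosing (vehicle saline + 5% DMSO) preceded intraplantar bradykinin (10 nmol, 50 μL) into the right hind paw by 1 h. Plethysmometer readings at 15, 30, 60 and 90 min, relative to the contralateral paw.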

Mus musculus [3] = assay: Antiinflammatory activity against carrageenan-induced air pouch inflammatory Swiss mouse model assessed as inhibition of PMNL cell migration in air pouch at 120 mg/kg, po treated 1 hr prior to carrageenan administration and measured after 6 hrs relative to control; type: functional
Mus musculus [4] = assay: Antiinflammatory activity in Swiss mouse assessed as reduction in dextran-induced paw edema at 15 mg/kg, po treated 1 hr prior to dextran challenge and measured after 3 to 4 hrs by plethysmometer analysis; type: functional, organism-based; summary of the method: as §1
Mus musculus [5] = assay: Antiinflammatory activity against carrageenan-induced air pouch inflammatory Swiss mouse model assessed as inhibition of PMNL cell migration in air pouch at 15 mg/kg, po treated 1 hr prior to carrageenan administration and measured after 6 hrs relative to control; type: functional
Mus musculus [6] = assay: Antiinflammatory activity in Swiss mouse assessed as inhibition of histamine-induced paw edema at 15 mg/kg, po treated 1 hr prior to histamine challenge measured after 15 mins by plethysmometer analysis; type: functional, organism-based
Summary of the method: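 Swiss mice were dosed at 15 mg kg–1 orally in saline + 5% DMSO 1 h before injection of histamine (100 μg, 50 μL) into the right hind paw. Paw volume was measured by plethysmometer at 15, 30, 60 and 90 min, relative to the contralateral saline paw.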

Mus musculus [7] = assay: Antiinflammatory activity in Swiss mouse assessed as inhibition of acetic acid-induced increase in vascular permeability at 15 mg/kg, po treated 1 hr prior to acetic acid challenge and measured after 30 mins by Evans blue dye based assay; type: functional, organism-based
Summary of the method: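 Male Swiss mice received 15 mg kg–1 p.o. or vehicle (saline + 5% DMSO). After 1 h, under ketamine/xylazine (8:2 v/v, i.p.), 0.2 mL 1% Evans blue was given retro-orbitally, then 0.5 mL 1% acetic acid i.p. At 30 min the peritoneal cavity was washed with saline; exudate was centrifuged (2000 rpm, 10 min) and supernatant absorbance read at 610 nm.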

Mus musculus [8] = assay: Antiinflammatory activity in Swiss mouse assessed as reduction in compound 48/80-induced paw edema at 15 mg/kg, po treated 1 hr prior to compound 48/80 challenge measured after 15 to 30 mins by plethysmometer analysis; type: functional, organism-based
Mus musculus [9] = assay: Antiinflammatory activity against carrageenan-induced air pouch inflammatory Swiss mouse model assessed as number of polymorphonuclear leucocytes in air pouch at 120 mg/kg, po treated for 1 hr prior to carrageenan administration and measured after 6 hrs (reference value: 13.76 +/- 0.55X10'6/ml); type: functional
Mus musculus [10] = assay: Antiinflammatory activity against carrageenan-induced air pouch inflammatory Swiss mouse model assessed as TNF-alpha level in air pouch exudate at 15 mg/kg, po treated 1 hr prior to carrageenan administration and measured after 6 hrs by sandwich ELISA (reference value: 425.17 pg/ml); type: functional
Mus musculus [11] = assay: Antiinflammatory activity against carrageenan-induced air pouch inflammatory Swiss mouse model assessed as number of polymorphonuclear leucocytes in air pouch at 15 mg/kg, po treated for 1 hr prior to carrageenan administration and measured after 6 hrs (reference value: 13.76 +/- 0.55X10'6/ml); type: functional
Mus musculus [12] = assay: Antiinflammatory activity in Swiss mouse assessed as inhibition of 5-HT-induced paw edema assessed as reduction in paw volume at 15 mg/kg, po treated 1 hr prior to 5-HT challenge and measured after 15 to 90 mins by plethysmometer analysis; type: functional, organism-based
Summary of the method: (§3)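 Male Swiss mice received 15 mg kg–1 p.o. (saline + 5% DMSO) 1 h before intraplantar 5-HT (100 μg in 50 μL) into the right hind paw. Plethysmometer readings at 15, 30, 60 and 90 min. Edema expressed as volume difference from the contralateral saline paw.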

Mus musculus [13] = assay: Antiinflammatory activity against carrageenan-induced air pouch inflammatory Swiss mouse model assessed as number of polymorphonuclear leucocytes in air pouch at 30 mg/kg, po treated for 1 hr prior to carrageenan administration and measured after 6 hrs (reference value: 13.76 +/- 0.55X10'6/ml); type: functional
Mus musculus [14] = assay: Antiinflammatory activity against carrageenan-induced air pouch inflammatory Swiss mouse model assessed as IL-1beta level in air pouch exudate at 15 mg/kg, po treated 1 hr prior to carrageenan administration and measured after 6 hrs by sandwich ELISA (reference value: 564.06 pg/ml); type: functional
Mus musculus [15] = assay: Antiinflammatory activity against carrageenan-induced air pouch inflammatory Swiss mouse model assessed as number of polymorphonuclear leucocytes in air pouch at 60 mg/kg, po treated for 1 hr prior to carrageenan administration and measured after 6 hrs (reference value: 13.76 +/- 0.55X10'6/ml); type: functional
Mus musculus [16] = assay: Antiinflammatory activity against carrageenan-induced paw edema in Swiss mouse assessed as reduction in paw edema at 15 mg/kg, po administered 1 hr prior to carrageenan challenge and measured after 2 to 6 hrs by plethysmometric analysis; type: functional, organism-based
Summary of the method: (§4)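 Male Swiss mice (25–30 g, fasted 8 h), dosed orally in saline + 5% DMSO 1 h before 50 μL 1% carrageenan into the right hind paw. Paw volume read by plethysmometer before challenge and at 2, 4 and 6 h. Edema taken as the volume difference from the saline-injected contralateral paw. Two-way ANOVA with Tukey.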

Mus musculus [17] = assay: Antiinflammatory activity in Swiss mouse assessed as reduction in BthTX-2-induced paw edema at 15 mg/kg, po treated 1 hr prior to BthTX-2 challenge measured after 15 to 45 mins by plethysmometer analysis; type: functional, organism-based
Mus musculus [18] = assay: Antiinflammatory activity against carrageenan-induced air pouch inflammatory Swiss mouse model assessed as inhibition of PMNL cell migration in air pouch at 30 mg/kg, po treated 1 hr prior to carrageenan administration and measured after 6 hrs relative to control; type: functional
Mus musculus [19] = assay: Antiinflammatory activity against carrageenan-induced air pouch inflammatory Swiss mouse model assessed as inhibition of PMNL cell migration in air pouch at 60 mg/kg, po treated 1 hr prior to carrageenan administration and measured after 6 hrs relative to control; type: functional
Mus musculus [20] = assay: Antiinflammatory activity against carrageenan-induced air pouch inflammatory Swiss mouse model assessed as TNF-alpha level in air pouch exudate at 10 mg/kg, po treated 1 hr prior to carrageenan administration and measured after 6 hrs by sandwich ELISA (reference value: 425.17 pg/ml); type: functional
Mus musculus [21] = assay: Antiinflammatory activity against carrageenan-induced air pouch inflammatory Swiss mouse model assessed as IL-1beta level in air pouch exudate at 10 mg/kg, po treated 1 hr prior to carrageenan administration and measured after 6 hrs by sandwich ELISA (reference value: 564.06 pg/ml); type: functional
Mus musculus [22] = assay: Antiinflammatory activity against carrageenan-induced air pouch inflammatory Swiss mouse model assessed as number of polymorphonuclear leucocytes in air pouch at 10 mg/kg, po treated for 1 hr prior to carrageenan administration and measured after 6 hrs (reference value: 13.76 +/- 0.55X10'6/ml); type: functional
Mus musculus [23] = assay: Antiinflammatory activity against carrageenan-induced paw edema in Swiss mouse assessed as reduction in paw edema at 10 mg/kg, po administered 1 hr prior to carrageenan challenge and measured after 2 to 6 hrs by plethysmometer analysis; type: functional, organism-based; summary of the method: as §4
Mus musculus [24] = assay: Antiinflammatory activity against carrageenan-induced air pouch inflammatory Swiss mouse model assessed as inhibition of PMNL cell migration in air pouch at 10 mg/kg, po treated 1 hr prior to carrageenan administration and measured after 6 hrs relative to control; type: functional
Mus musculus [25] = assay: Antiinflammatory activity in Swiss mouse assessed as inhibition of 5-HT-induced paw edema at 15 mg/kg, po treated 1 hr prior to 5-HT challenge measured after 30 mins by plethysmometer analysis; type: functional, organism-based; summary of the method: as §3
Mus musculus [26] = assay: Antiinflammatory activity in Swiss mouse assessed as reduction in dextran-induced paw edema at 15 mg/kg, po treated 1 hr prior to dextran challenge and measured every 60 mins for 4 hrs by plethysmometer analysis; type: functional, organism-based; summary of the method: as §1
Mus musculus [27] = assay: Antiinflammatory activity in Swiss mouse assessed as inhibition of bradykinin-induced paw edema at 0.5 mg/kg, po treated 1 hr prior to bradykinin challenge measured after 15 to 90 mins by plethysmometer analysis; type: functional, organism-based; summary of the method: as §2

For `CN1CCC(=C2c3ccccc3C=Cc3ccccc32)CC1`, the Activity (Mus musculus [1]) was “Active”.

For `COc1ccc(/C=N\NC(=O)C2=NO[C@@H]3[C@H]2CCN3C(=O)c2ccc([N+](=O)[O-])cc2)cc1` (racemic), the Activity (Mus musculus [2]) was “Active”, the inhibition in vivo at 120 mg/kg (Mus musculus [3]) was 8% and the Activity (Mus musculus [4]) was “Active”. For the same molecule, the inhibition in vivo at 15 mg/kg (Mus musculus [5]) was 67%, the inhibition (Mus musculus [6]) was “Active” and the inhibition (Mus musculus [7]) was “Active”. For the same molecule, the inhibition (Mus musculus [8]) was “Active”, the Activity (Mus musculus [9]) was 12.72 ×10⁶ /ml and the Activity (Mus musculus [10]) was 305.88 pg/mL. The Activity (Mus musculus [11]) was 4.6 ×10⁶ /ml, the inhibition (Mus musculus [12]) was “Active” and the Activity (Mus musculus [13]) was 6.72 ×10⁶ /ml. The Activity (Mus musculus [14]) was 358.28 pg/mL, the Activity (Mus musculus [15]) was 8.98 ×10⁶ /ml and the Activity (Mus musculus [16]) was “Active”. The Activity (Mus musculus [17]) was “Active”, the inhibition in vivo at 30 mg/kg (Mus musculus [18]) was 51% and the inhibition in vivo at 60 mg/kg (Mus musculus [19]) was 35%.

`COc1ccc2c(c1)c(CC(=O)O)c(C)n2C(=O)c1ccc(Cl)cc1` [INDOMETHACIN] was tested, and the Activity (Mus musculus [20]) was 458.97 pg/mL, the Activity (Mus musculus [21]) was “<=329.81 pg/ml” and the Activity (Mus musculus [22]) was 4.84 ×10⁶ /ml. The Activity (Mus musculus [23]) was “Active” and the inhibition in vivo at 10 mg/kg (Mus musculus [24]) was 65%.

`O=C(N/N=C\c1ccc(Cl)cc1)C1=NO[C@@H]2[C@H]1CCN2C(=O)c1ccc(Cl)cc1` (racemic) was tested, and the Activity (Mus musculus [2]) was “Active”, the inhibition in vivo at 120 mg/kg (Mus musculus [3]) was 56% and the inhibition (Mus musculus [25]) was “Active”. For the same molecule, the inhibition in vivo at 15 mg/kg (Mus musculus [5]) was 76%, the inhibition (Mus musculus [6]) was “Active” and the inhibition (Mus musculus [7]) was “Active”. For the same molecule, the inhibition (Mus musculus [8]) was “Active”, the Activity (Mus musculus [9]) was 6.1 ×10⁶ /ml and the Activity (Mus musculus [10]) was 271.6 pg/mL. For the same molecule, the Activity (Mus musculus [11]) was 3.33 ×10⁶ /ml, the Activity (Mus musculus [13]) was 4.97 ×10⁶ /ml and the Activity (Mus musculus [14]) was 323.11 pg/mL. The Activity (Mus musculus [15]) was 5.94 ×10⁶ /ml, the Activity (Mus musculus [16]) was “Active” and the Activity (Mus musculus [17]) was “Active”. For the same molecule, the inhibition in vivo at 30 mg/kg (Mus musculus [18]) was 64%, the inhibition in vivo at 60 mg/kg (Mus musculus [19]) was 57% and the Activity (Mus musculus [26]) was “Active”.

In the case of `C[C@@H]1C[C@H]2[C@@H]3CCC4=CC(=O)C=C[C@]4(C)[C@@]3(F)[C@@H](O)C[C@]2(C)[C@@]1(O)C(=O)CO`, the inhibition (Mus musculus [27]) is reported as “Active”.
